In assay [1] the test system is T790M/L858R double mutant over wild-type EGFR. To be noted: cited from earlier work.
In the next assay the test system is HepG2 cells. In words: MTT anti-proliferative assay, HepG2. It is filed as cell-based, human. To be noted: read-out: Anti-proliferative activity IC50, HepG2. (In general: Tetrazolium dyes change colour on reduction, which living cells bring about.)
In assay [2] the test system is A549 cells. In words: Cell cycle distribution by flow cytometry. Type of assay: cell-based, human. For orientation: Flow cytometry measures light scatter and fluorescence of single cells or particles in a stream.
A further assay deals with MCF-7 cells. The experiment in a line: MTT anti-proliferative assay, MCF-7. It is filed as cell-based, human. To be noted: read-out: Anti-proliferative activity IC50, MCF-7.
Assay [3] has as its system A549 cells. The experiment in a line: Annexin V-FITC/PI apoptosis assay by flow cytometry. Type of assay: cell-based, human. To be noted: A549, 2.5 μM, 48 h; untreated control 12.18%. Summed up:
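A549 cells seeded at 1 × 10^6 cells/well in RPMI 1640 and exposed to test compound for 48 h. Cells stained with Annexin V-FITC and propidium iodide for 30 min at 4 °C in the dark, then analysed by flow cytometry to give quadrant populations.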

In assay [4] the test system is A549 cells. The experiment in a line: cells. Type of assay: cell-based, human. To be noted: read-out: Anti-proliferative activity IC50, A549.
Assay [5] concerns A549 cells. The experiment in a line: Acridine orange. Type of assay: cell-based, human. The settings on record: A549, AO single staining.
A further assay relates to H1975 cells. It is filed as cell-based, human. The settings on record: for IC50: read-out: Anti-proliferative activity IC50, H1975, 72 h; for IC50 / inhibitory activity against H1975 cells (in words): H1975, MTT.

Entries after “also recorded” stand apart in the source; their conditions may differ. Read-outs that look alike come from different tables or passages of the source.

For the molecule `C=CC(=O)Nc1cc(Nc2nccc(-c3cn(C)c4ccccc34)n2)c(OC)cc1N(C)CCN(C)C` [AZD9291], in assay [1], the “selectivity for the T790M/L858R double mutant over wild-type EGFR” value is on record as 200 fold.

Regarding `O=C(N/N=C/c1cnc(N2CCCC2)nc1)Nc1cc2c(Nc3ccc(F)c(Cl)c3)ncnc2cc1O[C@H]1CCOC1` [Compound 14, (S,E)-N-(4-((3-chloro-4-fluorophenyl)amino)-7-((tetrahydrofuran-3-yl)oxy)quinazolin-6-yl)-2-((2-(pyrrolidin-1-yl)pyrimidin-5-yl)methylene)hydrazine-1-carboxamide], the IC50 in the assay with HepG2 cells (Homo sapiens, HepG2, 72 h) worked out at 4.63 ± 0.36 µM; in the assay on MCF-7 cells (Homo sapiens, MCF7, 72 h) it was 2.37 ± 0.34 µM; in the assay with A549 cells [4] (Homo sapiens, A549, 72 h), 5.9 ± 0.25 µM. The “cell cycle arrest phase (in words)” value in the assay on A549 cells [2] (A549) is “S phase arrest; also recorded: arrested the cell cycle at the S phase”. The “proportion of cells in S phase” value in the assay with A549 cells [2] (A549, 2.5 μM) was 50.68%. In the assay on A549 cells [2] (A549, 2.5 μM, control 26.57%), the “proportion of cells in G0/G1 phase” value is on record as 23.62%. The “proportion of cells in G2/M phase” value in the assay with A549 cells [2] (A549, 2.5 μM, control 29.4%) is on record as 25.7%. For the same molecule, the “G0/G1 (%)” value with A549 cells [2] (A549, 25 μM, 48 h, DMSO 26.57) amounted to 23.62%. Besides, the “G2/M (%)” value in the assay on A549 cells [2] (A549, 25 μM, 48 h, DMSO 29.40) was 25.70%. Further, in the assay on A549 cells [2] (A549, 25 μM, 48 h, DMSO 44.03), the “S (%)” value is 50.68%. Besides, the “apoptotic cells (early + late)” value in the assay on A549 cells [3] amounted to 34.9%. Besides, the “induction of A549 cell apoptosis by AO staining (in words)” value with A549 cells [5] is “can induce A549 cell apoptosis”. Also, the “selectivity for H1975 cells (in words)” value with H1975 cells (versus HepG2, A549, MCF-7) is recorded as “slight selectivity”.

Regarding `O=C(N/N=C/c1ccc(OCCN2CCOCC2)cc1)Nc1cc2c(Nc3ccc(F)c(Cl)c3)ncnc2cc1O[C@H]1CCOC1` [Compound 41, (S,E)-N-(4-((3-chloro-4-fluoropheny)amino)-7-((tetrahydrofuran-3-yl)oxy)quinazolin-6-yl)-2-(4-(2-morpholinoethoxy)benzylidene)hydrazine-1-carboxamide], the IC50 with HepG2 cells (HepG2, MTT, 72 h) amounted to 40.2 ± 3.04 µM; in the assay on MCF-7 cells (MCF-7, MTT, 72 h) it was 28.8 ± 1.29 µM; in the assay with A549 cells [4] (A549, MTT, 72 h) it was 37.8 ± 2.54 µM; in the assay with H1975 cells, 25.5 ± 1.44 µM.

In the case of `COc1cc2ncnc(Nc3ccc(F)c(Cl)c3)c2cc1NC(=O)N/N=C/c1ccc(OCCCN2CCCCC2)cc1` [Compound 46, (E)-N-(4-((3-chloro-4-fluoropheny)amino)-7-methoxyquinazolin-6-yl)-2-(4-(3-(piperidin-1-yl)propoxy)benzylidene)hydrazine-1-carboxamide], the IC50 in the assay with HepG2 cells (HepG2, MTT, 72 h) stood at 9.58 ± 0.94 µM; with MCF-7 cells (MCF-7, MTT, 72 h), 6.85 ± 0.65 µM; in the assay on A549 cells [4] (A549, MTT, 72 h), 4.01 ± 0.56 µM; in the assay on H1975 cells it was 3.1 ± 0.49 µM.

In the case of `COc1cc2ncnc(Nc3ccc(F)c(Cl)c3)c2cc1NC(=O)N/N=C/c1ccc(OCCCN2CCOCC2)cc1` [Compound 47, (E)-N-(4-((3-chloro-4-fluoropheny)amino)-7-methoxyquinazolin-6-yl)-2-(4-(3-morpholinopropoxy)benzylidene)hydrazine-1-carboxamide], the IC50 in the assay with HepG2 cells (HepG2, MTT, 72 h) came out at 28.4 ± 1.78 µM; in the assay on MCF-7 cells (MCF-7, MTT, 72 h), 27.5 ± 1.29 µM; with A549 cells [4] (A549, MTT, 72 h) it was 34.8 ± 1.26 µM; with H1975 cells, 41.2 ± 2.07 µM.

On to “(E)-N-(4-((3-chloro-4-fluoropheny)amino)-7-methoxyquinazolin-6-yl)-2-(4-(2-(pyrrolidin-1-yl)ethoxy)benzylid ene)hydrazine-1-carboxamide [Compound 33]”, for which the 50% inhibitory concentration (IC50) in the assay on HepG2 cells (HepG2, MTT, 72 h) turned out to be 46.7 ± 4.46 µM; in the assay with MCF-7 cells (MCF-7, MTT, 72 h), 44.2 ± 3.75 µM; in the assay with A549 cells [4] (A549, MTT, 72 h), 36.4 ± 2.78 µM; in the assay with H1975 cells it was 49.3 ± 4.68 µM.

Regarding “(E)-N-(4-((3-chloro-4-fluoropheny)amino)-7-methoxyquinazolin-6-yl)-2-(4-(3-(4-methylpiperazin-1-yl)propoxy) benzylidene)hydrazine-1-carboxamide [Compound 48]”, the IC50 was found to be 14.5 ± 1.27 µM in the assay with HepG2 cells (HepG2, MTT, 72 h); 12.2 ± 0.89 µM in the assay on MCF-7 cells (MCF-7, MTT, 72 h); 2.96 ± 0.36 µM in the assay on A549 cells [4] (A549, MTT, 72 h); 10.2 ± 1.26 µM with H1975 cells. Moreover, the “inhibitory activity against H1975 cells (in words)” value (from here on “inhibitory activity”) in the assay with H1975 cells is “moderate inhibitory activity”.

On to “(E)-N-(4-((3-chloro-4-fluoropheny)amino)-7-methoxyquinazolin-6-yl)-2-(4-(3-(dimethylamino)propoxy)benzyl idene)hydrazine-1-carboxamide [Compound 43]”, for which the IC50 in the assay with HepG2 cells (HepG2, MTT, 72 h) is above 100 µM; with MCF-7 cells (MCF-7, MTT, 72 h), above 100 µM; with A549 cells [4] (A549, MTT, 72 h), 43.1 ± 3.34 µM; in the assay with H1975 cells, above 100 µM.

As to “(E)-N-(4-((3-chloro-4-fluoropheny)amino)-7-methoxyquinazolin-6-yl)-2-(4-(3-(pyrrolidin-1-yl)propoxy)benzyli dene)hydrazine-1-carboxamide [Compound 45]”, the IC50 came out at 24.5 ± 1.27 µM in the assay with HepG2 cells (HepG2, MTT, 72 h); 16.9 ± 1.34 µM with MCF-7 cells (MCF-7, MTT, 72 h); 23.2 ± 1.47 µM in the assay on A549 cells [4] (A549, MTT, 72 h); 38.2 ± 1.23 µM in the assay on H1975 cells.

For “(S,E)-N-(4-((3-chloro-4-fluoropheny)amino)-7-((tetrahydrofuran-3-yl)oxy)quinazolin-6-yl)-2-(4-(2-(4-methylpi perazin-1-yl)ethoxy)benzylidene)hydrazine-1-carboxamide [Compound 42]”, the IC50 was determined as 13.4 ± 0.54 µM in the assay with HepG2 cells (HepG2, MTT, 72 h); 10.8 ± 0.68 µM in the assay with MCF-7 cells (MCF-7, MTT, 72 h); 2.52 ± 0.54 µM in the assay with A549 cells [4] (A549, MTT, 72 h); 11.2 ± 1.34 µM in the assay with H1975 cells. In addition, the “inhibitory activity” value with H1975 cells is on record as “moderate inhibitory activity”.

As for “(S,E)-N-(4-((3-chloro-4-fluoropheny)amino)-7-((tetrahydrofuran-3-yl)oxy)quinazolin-6-yl)-2-(4-(2-(diethylamin o)ethoxy)benzylidene)hydrazine-1-carboxamide [Compound 38]”, the IC50 with HepG2 cells (HepG2, MTT, 72 h) is 1.91 ± 0.34 µM; in the assay on MCF-7 cells (MCF-7, MTT, 72 h), 1.99 ± 0.68 µM; in the assay on A549 cells [4] (A549, MTT, 72 h), 3.01 ± 0.54 µM; with H1975 cells it was above 100 µM. Moreover, in the assay on H1975 cells, the “inhibitory activity” value is on record as “poorer cellular activity”.

Consider “(S,E)-N-(4-((3-chloro-4-fluorophenyl)amino)-7-((tetrahydrofuran-3-yl)oxy)quinazolin-6-yl)-2-(4-(3-(diethylamin o)propoxy)benzylidene)hydrazine-1-carboxamide [Compound 49]”, for which the IC50 in the assay on HepG2 cells (HepG2, MTT, 72 h) was 5.04 ± 0.64 µM; in the assay on MCF-7 cells (MCF-7, MTT, 72 h), 6.21 ± 0.68 µM; with A549 cells [4] (A549, MTT, 72 h), 9.48 ± 0.86 µM; in the assay on H1975 cells, 32.8 ± 1.27 µM. For the same molecule, the “inhibitory activity” value with H1975 cells is “poorer cellular activity”.

The IC50 is the point on the concentration scale where inhibition reaches its midpoint.

(Values after publication PMC6282443 (Journal of Enzyme Inhibition and Medicinal Chemistry, 2018).)
